CHO parental Ca: signal in parental CHO cells, OX1R antagonist counter-screen | parental CHO-K1, ATP-induced calcium, Fluo-8 fluorescence | inhibition, % at 5.6 µM | hit rate 0.63% among 330,000;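 active = inhibition above that plate's mean sample inhibition plus 3 SD, cut at about 26% in these data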
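Material: parental CHO cells / Compound: single nominal dose of 5.6 µM per compound / Signal: Fluo-8 fluorescence / Replicates: singlicate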
OX1R antag-1: blocks the human orexin 1 receptor | inhibition, % at 5 µM | O43613 | AID 434989 | CHO/OX1R cells, Fluo-8 calcium fluorescence, orexin A | hit rate 0.43% among 330,000;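 active = inhibition above its plate's threshold, mean inhibition of all tested compounds on the plate plus 3 SD, cut at about 37% in these data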
Target sequence (O43613 whole entry, looked up): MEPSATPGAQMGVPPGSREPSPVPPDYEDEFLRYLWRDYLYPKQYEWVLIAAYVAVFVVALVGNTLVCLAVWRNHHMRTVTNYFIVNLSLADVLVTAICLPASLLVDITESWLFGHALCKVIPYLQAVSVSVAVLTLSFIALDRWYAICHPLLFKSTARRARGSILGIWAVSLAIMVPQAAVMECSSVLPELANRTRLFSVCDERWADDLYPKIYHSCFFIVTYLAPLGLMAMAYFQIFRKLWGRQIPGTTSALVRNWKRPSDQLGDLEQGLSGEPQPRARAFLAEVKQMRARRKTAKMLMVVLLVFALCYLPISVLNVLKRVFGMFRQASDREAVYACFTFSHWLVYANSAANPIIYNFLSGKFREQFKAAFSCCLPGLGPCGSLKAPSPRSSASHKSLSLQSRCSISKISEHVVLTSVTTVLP
TAAR1 agonist: human TAAR1 agonism; AID 624467; activation, % at 3 µM; Q96RJ0; CHO RD-HGA16 TAAR1, Fluo-8 calcium fluorescence; vehicle wells 0%, saturating PEA agonist 100%; hit rate 0.99% among 360,000;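 active = activation above the mean activation of all test compounds in the run plus 3 SD, cut at about 38% in these data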
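System: CHO-derived RD-HGA16 cells with stable Gα16 and human TAAR1 / Times: 17-24 h plating, Fluo-8 75 min 37 °C, 30 min RT / Technique: calcium-sensitive Fluo-8 signal, excitation 470-495, emission 515-575 nm / Measure: % activation relative to PEA EC100 response / Benchmarks: DMSO and PEA EC100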
TAAR1 antagonist: human TAAR1 antagonism; Q96RJ0; hit rate 1.5% among 360,000; CHO RD-HGA16 TAAR1, Fluo-8 calcium fluorescence, antagonist; inhibition, % at 3 µM; AID 624466;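 active = inhibition above a per-plate cutoff, the mean inhibition of test compounds on that plate plus 3 SD, cut at about 49% in these data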
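Test system – hTAAR1-expressing CHO RD-HGA16 cells, Gα16-coupled · Reagent – β-PEA at EC80 concentration, post-compound challenge · Compound dosing – 3 µM, single point · Timing – 140 s kinetic read after compound, 140 s after agonist · Detection – Fluo-8 intracellular calcium dye fluorescence, real-time kinetic reads · Control set – DMSO and EC80 PEA controls · Repeats – n of 1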
OX1R antag-2: blocks the human orexin 1 receptor; O43613; OX1R-expressing cells, FRET antagonist read-out; hit rate 1.8% among 330,000; inhibition, % at 6.6 µM; in the data active = inhibition mostly above about 38%, no sharp cut-off; inactive = mostly below about 40%
GPR7 antagonist: blocks human GPR7 receptor signaling; P48145; GPR7-expressing cells, fluorescence antagonist assay; inhibition, % at 4.4 µM; hit rate 1.1% among 290,000; in the data active = inhibition above about 16%, passing the limit was not always enough;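 also: cells stimulated with the agonist NPW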
Large screens that a line does not name were inactive. Hits are enriched below; roughly 4.5% of the tested compounds scored in any of these assays.

CCC1(c2ccc(OC)cc2)NC(=O)N(CC(=O)N2CCc3ccccc32)C1=O (stereo not drawn)	TAAR1 agonist 64 (no result: CHO parental Ca, OX1R antag-1, OX1R antag-2, GPR7 antagonist)
Cc1ccccc1CN1[C@@H](C)[C@H](c2ccccc2)Oc2cccc(NCCc3ccccc3)c2S1(=O)=O	none (no result: CHO parental Ca, OX1R antag-1, OX1R antag-2, GPR7 antagonist)
O=C(Cn1cnc2ccccc2c1=O)Nc1ccc2c(c1)OCCO2	none
O=C(CN1C(=O)C2CC=CCC2C1=O)Nc1nc(-c2ccc(F)cc2)cs1 (stereo not drawn)	TAAR1 antagonist 51 (no result: GPR7 antagonist)
CCCOC(c1ccccc1)(c1ccc(C(F)(F)F)cc1)C(Oc1nc(C)cc(C)n1)C(=O)O (stereo not drawn)	none
Cc1ccc(S(=O)(=O)N2CCN(c3ccc(N4CCOCC4)nn3)CC2)cc1[N+](=O)[O-]	none (no result: GPR7 antagonist)
O=C(COC(=O)c1c(F)cccc1F)Nc1cccc(S(=O)(=O)N2CCCCC2)c1	TAAR1 antagonist 49.8 (no result: CHO parental Ca, OX1R antag-1, OX1R antag-2, GPR7 antagonist)
O=C(Nc1ccc(Cl)cc1)NC1CCCC1Cc1ccco1 (stereo not drawn)	none (no result: TAAR1 agonist, TAAR1 antagonist)
COc1cc(Br)cc2cc(C(=O)NCC3CCCO3)c(=O)oc12 (stereo not drawn)	none
NC(c1csc(Nc2ccc(C(=O)NCCO)cc2)n1)C1CCCCC1 (stereo not drawn)	none (no result: CHO parental Ca, OX1R antag-1, OX1R antag-2, GPR7 antagonist)
CCCn1c(SCC(=O)N2N=C3/C(=C/c4ccc(OC)cc4)CCCC3C2c2ccc(OC)cc2)n[nH]c1=O (stereo not drawn)	TAAR1 agonist 49, TAAR1 antagonist 50, GPR7 antagonist 20
CCOC(=O)c1nc(C)n(-c2ccc([N+](=O)[O-])cc2)n1	OX1R antag-2 49
O=C(Nc1ccc(NC(=O)c2ccco2)cc1)c1ccco1	none
Cc1cccc(C)c1N(CC(=O)NCc1ccccc1)C(=O)c1csnn1	none
COC(=O)c1ccc(NC(=O)c2ccc3nsnc3c2)cc1	none
CC(C)c1ccc(NC(=O)NC(C)c2ccc3c(c2)OCO3)cc1 (stereo not drawn)	none
CCOC(=O)N1CCC(N2C(=O)c3ccccc3C2Nc2ccccc2)CC1 (stereo not drawn)	none
CN(Cc1ccco1)S(=O)(=O)c1nnc(NC(=O)c2cccc(Cl)c2)s1	CHO parental Ca 29
CCOC(=O)c1ccc(Nc2nc(C(=O)OCC)nc3ccccc23)cc1	none
CCN(CC(=O)Nc1c(F)cccc1F)C(=O)C(C)SCc1nc2sc(C)c(C)c2c(=O)[nH]1 (stereo not drawn)	OX1R antag-2 67
Cc1ccc(-c2csc(N3CCC(NS(=O)(=O)c4ccc5c(c4)OCCO5)CC3)n2)cc1	CHO parental Ca 55, OX1R antag-1 51
O=C(N[C@H](Cc1ccccc1)C(=O)N1CCCN(Cc2ccccc2F)CC1)[C@H]1O[C@@H](n2ccc(=O)[nH]c2=O)[C@H](O)[C@@H]1O	none (no result: CHO parental Ca, OX1R antag-1, OX1R antag-2, GPR7 antagonist)
O=[N+]([O-])c1ccc(S(=O)(=O)CC(CN2CCOCC2)N2CCOCC2)cc1 (stereo not drawn)	OX1R antag-2 49
O=C(NS(=O)(=O)c1ccc(NC(=O)C2CCCO2)cc1)c1ccccc1 (stereo not drawn)	none
COc1cc(/C=N/NC(=O)c2nnn(-c3nonc3N)c2C(C)C)ccc1O	none
COc1ccc(C)cc1Nc1n[n+](-c2ccccc2)c(-c2c(Cl)cccc2Cl)s1	CHO parental Ca 38
Cc1nc(C(=O)Nc2ccc(F)cc2)nn1-c1ccc([N+](=O)[O-])cc1	OX1R antag-2 55
O=C(Cc1c[nH]c2ccccc12)Nc1ccc(Nc2cccnc2)c(-c2ccc(OC(F)(F)F)cc2)c1	none (no result: CHO parental Ca, OX1R antag-1, OX1R antag-2, GPR7 antagonist)
Cc1nc2c(C(F)(F)F)cccc2c2c1CCS2	none
CC(C)CNC(=S)N1CCC(c2nc(-c3ccc(F)cc3)no2)CC1	CHO parental Ca 48
CCOc1cc(NCc2ccccc2)c2ncn(C(C)C)c2c1	TAAR1 agonist 44 (no result: GPR7 antagonist)
O=C(Nc1nc2n(n1)C(c1ccccc1)C=C(c1ccccc1)N2)c1ccco1 (stereo not drawn)	OX1R antag-2 49.9
CCn1c(C)nc2cc(-c3nnc(-c4c(-c5ccccc5)noc4C)o3)ccc21	CHO parental Ca 37, OX1R antag-2 45
CCOC(=O)c1cc2c(C)n(-c3ccc(OCC)cc3)c(C)c2ccc1=O	none
Cn1c(CNC(=O)C(Cc2ccccc2)NC(=O)c2ccccc2F)cc(=O)n(C)c1=O (stereo not drawn)	none
COc1ccc(Nc2ncccc2C(=O)Nc2ccccc2)cc1	CHO parental Ca 50
O=c1oc2ccccc2cc1-c1cn2cccnc2n1	OX1R antag-2 66

Compound activity: PubChem BioAssay, The Scripps Research Institute Molecular Screening Center
